Starred links: 1 amine or outer side, 2 acyl side, 3 side chain; linkers in the order of their positions; H or OH if unused. Non-standard residues stand in square brackets, D forms with d. Residues, ends and D or L forms follow the SMILES beside them. Gly(9-fluorenyl) = N[C@H](C(=O)O)C1c2ccccc2-c2ccccc21; X1 = O=C([C@@H](N[*:1])C1CCc2ccccc21)[*:2]; Dip = N[C@H](C(=O)O)C(c1ccccc1)c1ccccc1
Assays:
Cavia porcellus [1] = species: Cavia porcellus; assay: (§1) pKB value of compound was determined in presence of antagonist RP-67580 at conc. of 10e-7 M; assay type: functional
Cavia porcellus [2] = species: Cavia porcellus; assay: as §1; assay type: functional; remark: listed apart in the source
Outline: (§2)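 Guinea pig ileum strips (1 cm, terminal portion, males 300–400 g) in oxygenated Tyrode at 37 °C, 1 g tension. Agonist added cumulatively, doubling bath concentration at each steady response. Antagonist RP-67,580, one concentration (10⁻⁷ M), preincubated 5 min before first agonist addition. pKB = log(dose ratio − 1) − log([antagonist]); three independent determinations.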

Cavia porcellus [3] = species: Cavia porcellus; assay: Effective concentration required for its inhibition of nonspecific binding to guinea pig ileal membranes; assay type: functional
Cavia porcellus [4] = species: Cavia porcellus; assay: Concentration required to inhibit nonspecific binding of [125I]BH-SP to guinea pig ileal membranes; assay type: functional
Neuromedin-K receptor = target: T1, Neuromedin-K receptor (Rattus norvegicus, UniProt P16177); assay: Concentration required to inhibit the specific binding of [125I]BH-ELE to Neurokinin-3 (NK-3) receptor in rat brain synaptosomes; assay type: subcellular
T1 sequence (P16177 whole entry): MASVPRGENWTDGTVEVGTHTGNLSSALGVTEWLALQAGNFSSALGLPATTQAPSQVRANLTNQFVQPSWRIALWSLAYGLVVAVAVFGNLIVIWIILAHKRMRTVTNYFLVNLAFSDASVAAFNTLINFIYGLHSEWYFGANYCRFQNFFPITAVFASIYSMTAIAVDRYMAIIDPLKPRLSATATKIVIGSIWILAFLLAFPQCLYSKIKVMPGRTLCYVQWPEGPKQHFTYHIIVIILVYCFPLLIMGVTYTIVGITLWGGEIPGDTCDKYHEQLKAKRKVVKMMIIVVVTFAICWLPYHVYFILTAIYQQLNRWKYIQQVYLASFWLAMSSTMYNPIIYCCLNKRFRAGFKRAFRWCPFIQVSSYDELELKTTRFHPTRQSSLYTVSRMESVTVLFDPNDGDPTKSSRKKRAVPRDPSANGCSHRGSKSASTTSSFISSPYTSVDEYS
Outline: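 Rat brain synaptosomes in Krebs-Ringer phosphate buffer with BSA, bacitracin and glucose. Incubated 15 min at 20 °C with 40 pM [125I]BHELE and increasing peptide concentrations, gamma counted. Triplicates, two to eight independent experiments; nonspecific binding defined with eledoisin 10⁻⁶ M. IC50 estimated from Hill plots of titration curves.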

Substance-P receptor = Substance-P receptor (Rattus norvegicus, UniProt P14600); assay: Concentration required to inhibit the specific binding of [125I]BH-SP to Neurokinin-1 (NK-1) receptor in rat brain synaptosomes; assay type: subcellular
Substance-K receptor = target: T2, Substance-K receptor (Rattus norvegicus, UniProt P16610); assay: Concentration required to inhibit the specific binding of [3H]NKA to Neurokinin-2 (NK-2) receptor in rat duodenum membranes
T2 sequence (P16610 whole entry): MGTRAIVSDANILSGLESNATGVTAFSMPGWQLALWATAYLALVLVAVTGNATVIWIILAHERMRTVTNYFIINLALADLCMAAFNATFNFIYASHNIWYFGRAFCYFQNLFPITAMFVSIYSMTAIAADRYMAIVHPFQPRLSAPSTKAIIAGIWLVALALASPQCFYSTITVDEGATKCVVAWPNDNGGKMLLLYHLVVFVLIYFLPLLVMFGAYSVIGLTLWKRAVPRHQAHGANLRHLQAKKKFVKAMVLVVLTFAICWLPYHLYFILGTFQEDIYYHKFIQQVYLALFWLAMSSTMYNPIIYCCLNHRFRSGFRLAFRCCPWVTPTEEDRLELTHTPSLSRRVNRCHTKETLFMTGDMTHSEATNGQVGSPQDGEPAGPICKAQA

Cavia porcellus [5] = species: Cavia porcellus; assay: pKb value of compound was determined in presence of antagonist RP-67580 at conc. of 10e-7 M; assay type: functional; outline: as §2

Sequence of Substance-P receptor (P14600 whole entry): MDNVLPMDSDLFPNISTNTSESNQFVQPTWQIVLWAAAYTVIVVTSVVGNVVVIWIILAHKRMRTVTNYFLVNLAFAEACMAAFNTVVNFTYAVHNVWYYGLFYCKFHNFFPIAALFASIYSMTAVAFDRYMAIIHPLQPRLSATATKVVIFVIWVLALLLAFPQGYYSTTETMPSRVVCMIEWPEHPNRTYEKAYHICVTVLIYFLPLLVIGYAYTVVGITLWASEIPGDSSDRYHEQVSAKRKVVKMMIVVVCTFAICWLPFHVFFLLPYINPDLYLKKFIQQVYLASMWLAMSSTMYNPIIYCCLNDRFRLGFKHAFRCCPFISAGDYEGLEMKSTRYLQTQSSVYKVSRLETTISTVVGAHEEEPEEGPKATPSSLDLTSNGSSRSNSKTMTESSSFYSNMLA

SMILES | pKb (Cavia porcellus [1]) | EC50 (Cavia porcellus [3]) [nM] | IC50 (Cavia porcellus [4]) [nM] | IC50 (Neuromedin-K receptor) [nM] | IC50 (Substance-P receptor) [nM] | IC50 (Substance-K receptor) [nM] | also measured
CSCC[C@H](NC(=O)[C@H](CC(C)C)NC(=O)CNC(=O)[C@H](Cc1ccccc1)NC(=O)[C@H](CCc1ccccc1)NC(=O)[C@H](CCC(N)=O)NC(=O)[C@H](CCC(N)=O)NC(=O)[C@@H]1CCCN1C(=O)[C@H](CCCCN)NC(=O)[C@@H]1CCCN1C(=O)[C@@H](N)CCCN=C(N)N)C(N)=O [listing 1 of 2 here] | 7.25 |  |  |  |  |  | 
CSCC[C@H](NC(=O)[C@H](CC(C)C)NC(=O)[C@@H]1CCCN1C(=O)[C@@H](NC(=O)[C@H](Cc1ccccc1)NC(=O)[C@H](CCC(N)=O)NC(=O)[C@H](CCC(N)=O)NC(=O)[C@@H]1CCCN1C(=O)[C@H](CCCCN)NC(=O)[C@@H]1CCCN1C(=O)[C@@H](N)CCCN=C(N)N)C(c1ccccc1)c1ccccc1)C(N)=O (H-RPKPQQF[Dip]PLM-NH2) [listing 1 of 2 here] |  |  |  |  |  |  | pKB (Cavia porcellus [2]): 7.25
CSCC[C@H](NC(=O)[C@H](CC(C)C)NC(=O)CNC(=O)[C@@H](NC(=O)[C@H](Cc1ccccc1)NC(=O)[C@H](CCC(N)=O)NC(=O)[C@H](CCC(N)=O)NC(=O)[C@@H]1CCCN1C(=O)[C@H](CCCCN)NC(=O)[C@@H]1CCCN1C(=O)[C@@H](N)CCCN=C(N)N)C(c1ccccc1)c1ccccc1)C(N)=O [listing 1 of 2 here] |  | 15 | 260 |  |  |  | 
CSCC[C@H](NC(=O)[C@H](CC(C)C)NC(=O)CNC(=O)[C@H](Cc1ccccc1)NC(=O)[C@@H](NC(=O)[C@H](CCC(N)=O)NC(=O)[C@H](CCC(N)=O)NC(=O)[C@@H]1CCCN1C(=O)[C@H](CCCCN)NC(=O)[C@@H]1CCCN1C(=O)[C@@H](N)CCCN=C(N)N)[C@@H]1CCc2ccccc21)C(N)=O [listing 1 of 2 here] |  | 6.9 | 23 | 2100 | 54 | 530 | 
CSCC[C@H](NC(=O)[C@H](CC(C)C)NC(=O)[C@@H]1CCCN1C(=O)[C@@H](NC(=O)[C@H](Cc1ccccc1)NC(=O)[C@H](CCC(N)=O)NC(=O)[C@H](CCC(N)=O)NC(=O)[C@@H]1CCCN1C(=O)[C@H](CCCCN)NC(=O)[C@@H]1CCCN1C(=O)[C@@H](N)CCCN=C(N)N)C(c1ccccc1)c1ccccc1)C(N)=O (H-RPKPQQF[Dip]PLM-NH2) [listing 2 of 2 here] |  | 20 | 260 | > 10000 | 2500 | 6000 | 
CSCC[C@H](NC(=O)[C@H](CC(C)C)NC(=O)CNC(=O)[C@H](Cc1ccccc1)NC(=O)/C(=C\c1ccccc1)NC(=O)[C@H](CCC(N)=O)NC(=O)[C@H](CCC(N)=O)NC(=O)[C@@H]1CCCN1C(=O)[C@H](CCCCN)NC(=O)[C@@H]1CCCN1C(=O)[C@@H](N)CCCN=C(N)N)C(N)=O | 7.15 |  |  |  |  |  | 
CSCC[C@H](NC(=O)[C@H](CC(C)C)NC(=O)CNC(=O)[C@H](Cc1ccccc1)NC(=O)[C@@H](NC(=O)[C@H](CCC(N)=O)NC(=O)[C@H](CCC(N)=O)NC(=O)[C@@H]1CCCN1C(=O)[C@H](CCCCN)NC(=O)[C@@H]1CCCN1C(=O)[C@@H](N)CCCN=C(N)N)C1CCc2cc3ccccc3cc21)C(N)=O (some centres not stated) [listing 1 of 2 here] |  | 6.9 | 49 | 1600 | 48 | 120 | 
CSCC[C@H](NC(=O)[C@H](CC(C)C)NC(=O)CNC(=O)[C@H](Cc1ccccc1)NC(=O)[C@@H](NC(=O)[C@H](CCC(N)=O)NC(=O)[C@H](CCC(N)=O)NC(=O)[C@@H]1CCCN1C(=O)[C@H](CCCCN)NC(=O)[C@@H]1CCCN1C(=O)[C@@H](N)CCCN=C(N)N)C1c2ccccc2-c2ccccc21)C(N)=O [listing 1 of 2 here] |  | 9.5 | 110 | 3100 | 1400 | 690 | 
CSCC[C@H](NC(=O)[C@H](CC(C)C)NC(=O)CNC(=O)[C@H](Cc1ccccc1)NC(=O)[C@@H](NC(=O)[C@H](CCC(N)=O)NC(=O)[C@H](CCC(N)=O)NC(=O)[C@@H]1CCCN1C(=O)[C@H](CCCCN)NC(=O)[C@@H]1CCCN1C(=O)[C@@H](N)CCCN=C(N)N)[C@@H]1CCc2ccccc21)C(N)=O [listing 2 of 2 here] | 7.06 |  |  |  |  |  | 
CSCC[C@H](NC(=O)[C@H](CC(C)C)NC(=O)CNC(=O)[C@@H](NC(=O)[C@H](Cc1ccccc1)NC(=O)[C@H](CCC(N)=O)NC(=O)[C@H](CCC(N)=O)NC(=O)[C@@H]1CCCN1C(=O)[C@H](CCCCN)NC(=O)[C@@H]1CCCN1C(=O)[C@@H](N)CCCN=C(N)N)C(c1ccccc1)c1ccccc1)C(N)=O [listing 2 of 2 here] | 6.9 |  |  |  |  |  | 
CSCC[C@H](NC(=O)[C@H](CC(C)C)NC(=O)CNC(=O)[C@@H](NC(=O)[C@@H](NC(=O)[C@H](CCC(N)=O)NC(=O)[C@H](CCC(N)=O)NC(=O)[C@@H]1CCCN1C(=O)[C@H](CCCCN)NC(=O)[C@@H]1CCCN1C(=O)[C@@H](N)CCCN=C(N)N)C1CCc2ccccc21)C1c2ccccc2-c2ccccc21)C(N)=O (some centres not stated) (H-RPKPQQ[X1][Gly(9-fluorenyl)]GLM-NH2) [listing 1 of 2 here] |  | 3.4 | 7.9 | 450 | 29 | 110 | 
CSCC[C@H](NC(=O)[C@H](CC(C)C)NC(=O)CNC(=O)[C@@H](NC(=O)[C@@H](NC(=O)[C@H](CCC(N)=O)NC(=O)[C@H](CCC(N)=O)NC(=O)[C@@H]1CCCN1C(=O)[C@H](CCCCN)NC(=O)[C@@H]1CCCN1C(=O)[C@@H](N)CCCN=C(N)N)C1CCc2ccccc21)C1c2ccccc2-c2ccccc21)C(N)=O (some centres not stated) (H-RPKPQQ[X1][Gly(9-fluorenyl)]GLM-NH2) [listing 2 of 2 here] |  |  |  |  |  |  | pKb (Cavia porcellus [5]): 7.1
CSCC[C@H](NC(=O)[C@H](CC(C)C)NC(=O)CNC(=O)[C@H](Cc1ccccc1)NC(=O)[C@@H](NC(=O)[C@H](CCC(N)=O)NC(=O)[C@H](CCC(N)=O)NC(=O)[C@@H]1CCCN1C(=O)[C@H](CCCCN)NC(=O)[C@@H]1CCCN1C(=O)[C@@H](N)CCCN=C(N)N)C1c2ccccc2-c2ccccc21)C(N)=O [listing 2 of 2 here] | 7.1 |  |  |  |  |  | 
CSCC[C@H](NC(=O)[C@H](CC(C)C)NC(=O)CNC(=O)[C@H](CCc1ccccc1)NC(=O)[C@H](Cc1ccccc1)NC(=O)[C@H](CCC(N)=O)NC(=O)[C@H](CCC(N)=O)NC(=O)[C@@H]1CCCN1C(=O)[C@H](CCCCN)NC(=O)[C@@H]1CCCN1C(=O)[C@@H](N)CCCN=C(N)N)C(N)=O |  | 2.8 | 74 | 1900 |  | 450 | 
CSCC[C@H](NC(=O)[C@H](CC(C)C)NC(=O)CNC(=O)[C@H](Cc1ccccc1)NC(=O)[C@H](CCc1ccccc1)NC(=O)[C@H](CCC(N)=O)NC(=O)[C@H](CCC(N)=O)NC(=O)[C@@H]1CCCN1C(=O)[C@H](CCCCN)NC(=O)[C@@H]1CCCN1C(=O)[C@@H](N)CCCN=C(N)N)C(N)=O [listing 2 of 2 here] |  | 5.8 | 19 | > 10000 |  | 1900 | 
CSCC[C@H](NC(=O)[C@H](CC(C)C)NC(=O)[C@@H]1CCCN1C(=O)[C@H](Cc1ccccc1)NC(=O)[C@H](Cc1ccccc1)NC(=O)[C@H](CCC(N)=O)NC(=O)[C@H](CCC(N)=O)NC(=O)[C@@H]1CCCN1C(=O)[C@H](CCCCN)NC(=O)[C@@H]1CCCN1C(=O)[C@@H](N)CCCN=C(N)N)C(N)=O | 6.97 |  |  |  |  |  | 
CSCC[C@H](NC(=O)[C@H](CC(C)C)NC(=O)CNC(=O)[C@@H](NC(=O)[C@H](Cc1ccccc1)NC(=O)[C@H](CCC(N)=O)NC(=O)[C@H](CCC(N)=O)NC(=O)[C@@H]1CCCN1C(=O)[C@H](CCCCN)NC(=O)[C@@H]1CCCN1C(=O)[C@@H](N)CCCN=C(N)N)C(C)(C)C)C(N)=O |  | 2.5 |  | 65 | 2.6 | 9 | 
CSCC[C@H](NC(=O)[C@H](CC(C)C)NC(=O)CNC(=O)[C@H](Cc1ccccc1)NC(=O)[C@@H](NC(=O)[C@H](CCC(N)=O)NC(=O)[C@H](CCC(N)=O)NC(=O)[C@@H]1CCCN1C(=O)[C@H](CCCCN)NC(=O)[C@@H]1CCCN1C(=O)[C@@H](N)CCCN=C(N)N)C1CCc2cc3ccccc3cc21)C(N)=O (some centres not stated) [listing 2 of 2 here] | 7.3 |  |  |  |  |  | 
CSCC[C@H](NC(=O)[C@H](CC(C)C)NC(=O)CNC(=O)[C@H](Cc1ccccc1)NC(=O)[C@H](NC(=O)[C@H](CCC(N)=O)NC(=O)[C@H](CCC(N)=O)NC(=O)[C@@H]1CCCN1C(=O)[C@H](CCCCN)NC(=O)[C@@H]1CCCN1C(=O)[C@@H](N)CCCN=C(N)N)C1Cc2ccccc2C1)C(N)=O |  | 4170 |  | > 10000 | 2800 | 3900 | 
